# Data from ChEMBL document CHEMBL1125930, “3-O-alkylascorbic acids as free-radical quenchers: synthesis and inhibitory effect on lipid peroxidation” (J Med Chem, 1991).
# Experiments:
# Rattus norvegicus [1] = organism: Rattus norvegicus; test: The compound was tested for the inhibition of lipid peroxidation in rat liver microsomes induced by [Fe3+] at a concentration of 10E-5 M.; format: functional
# How it was run: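 Fasted Wistar rat liver microsomes, 2.0 mg protein in 1 mL of 83.5 mM KCl/37.2 mM Tris-HCl pH 7.4. Peroxidation started with 1 mM ADP, 10 μM FeCl3 and 0.02 mM NADPH. Compound added in 0.01 mL DMF. 37 °C for 20 min, stopped on ice. Malondialdehyde measured as TBA-reactive material: 95 °C for 20 min, butanol/pyridine extract, A532. Compared with vehicle control.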
# [2] = Partition ratio obtained from HPLC analysis.; format: ADME
# Rattus norvegicus [3] = organism: Rattus norvegicus; test: The compound was tested for the inhibition of lipid peroxidation in rat liver microsomes induced by [Fe2+] at a concentration of 10E-5 M.; format: functional
# How it was run: (§1)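 Liver microsomes from 24 h-fasted Wistar rats (8000g then 105000g pellet, in 0.15 M KCl, protein by Lowry). 1 mL mix: 83.5 mM KCl, 37.2 mM Tris-HCl pH 7.4, 10 μM FeSO4, 2 mg microsomal protein, compound in 0.01 mL DMF. 37 °C for 20 min. TBA-reactive material read at 532 nm after n-BuOH/pyridine extraction. Reported against vehicle control.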
# Rattus norvegicus [4] = organism: Rattus norvegicus; test: The compound was tested for the stimulation of lipid peroxidation in rat liver microsomes induced by [Fe2+] at a concentration of 10E-5 M.; format: functional; how it was run: as §1
k' [2],Compound,inhibition (Rattus norvegicus [1]),inhibition (Rattus norvegicus [3]),Stimulation (Rattus norvegicus [4])
–,CCCCCCCCCCOC1=C(OCCCCCCCCCC)C(C(O)CO)OC1=O (centres undefined),2%,–,–
4.78,CCCCCCCCCCCCCCOC1=C(O)C(=O)OC1C(O)CO (centres undefined),81%,30%,–
2.25,CCCCCCCCCCCCC(=O)COC1=C(O)C(=O)OC1C(O)CO (centres undefined),81%,30%,–
< 0.1,CC(=O)COC1=C(O)C(C2COC(C)(C)O2)OC1=O (centres undefined),2%,–,–
0.24,CCCCCCC(=O)COC1=C(O)C(=O)OC1C(O)CO (centres undefined),27%,20%,–
0.45,CCCCCCCCCCCCCCCCC(=O)COC1=C(O)OC(C(O)CO)C1=O (centres undefined),55%,–,–
< 0.1,O=C1OC(C(O)CO)C(OCc2cccnc2)=C1O (centres undefined),2%,–,–
0.62,CCCCCCCCOC1=C(O)C(=O)OC1C(O)CO (centres undefined),40%,9%,–
< 0.1,O=C1O[C@H]([C@@H](O)CO)C(O)=C1O [ASCORBIC ACID],–,–,72%
2.49,CCCCCCCCCCCCOC1=C(O)C(=O)OC1C(O)CO (centres undefined),88%,34%,–
1.13,CCCCCCCCCCCCCCCCCCOC1=C(O)[C@@H](C(O)CO)OC1=O (some centres undefined),88%,29%,–
8.26,CCCCCCCCCCCCCCCCC(=O)COC1=C(O)C(=O)OC1C(O)CO (centres undefined),43%,28%,–
–,CCCCOC(=O)COC1=C(O)OC(C(O)CO)C1=O (centres undefined),10%,–,–
1.27,CCCCCCCCCCOC1=C(O)C(=O)OC1C(O)CO (centres undefined),91%,44%,–
4.33,CCCCCCCCCCCCCCC(=O)COC1=C(O)C(=O)OC1C(O)CO (centres undefined),65%,33%,–
–,CCCCCCCCCCOC(=O)COC1=C(O)C(=O)OC1C(O)CO (centres undefined),–,31%,–
0.63,CCCCCCCCCCCCOC1=C(O)OC(C(O)CO)C1=O (centres undefined),83%,–,–
17.34,CCCCCCCCCCCCCCCCCCOC1=C(O)C(=O)OC1C(O)CO (centres undefined),45%,7%,–
< 0.2,CCCCCCCCOC1=C(O)OC(C(O)CO)C1=O (centres undefined),20%,–,–
0.55,CCCCCCCCC(=O)COC1=C(O)C(=O)OC1C(O)CO (centres undefined),64%,33%,–
9.09,CCCCCCCCCCCCCCCCOC1=C(O)C(=O)OC1C(O)CO (centres undefined),74%,21%,–
1.14,CCCCCCCCCCC(=O)COC1=C(O)C(=O)OC1C(O)CO (centres undefined),88%,44%,–
